Measurements taken from ChEMBL document CHEMBL3808325, “Discovery and Optimization of Macrocyclic Quinoxaline-pyrrolo-dihydropiperidinones as Potent Pim-1/2 Kinase Inhibitors” (ACS Med Chem Lett, 2016).

Tests used:
Plasma = experiment: Free plasma concentration in SCID-beige mouse at 5 uM by LC/MS analysis; type: ADME, cell-free
[1] = target: Dual specificity tyrosine-phosphorylation-regulated kinase 1B (Homo sapiens) (UniProt Q9Y463); experiment: Inhibition of human DYRK1B assessed as remaining enzyme activity at 1 uM by KINOMEscan assay
How it was run: (§1)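 scanMAX KINOMEscan panel of 392 nonmutant kinases, compound tested at 1 μM. Result expressed as percent of control (POC). S(10) and S(1) scores are the fraction of kinases with POC below 10% and below 1%.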

Mus musculus [2] = experiment: Toxicity in human KMS-12-BM cells xenografted SCID-beige mouse assessed as drug tolerability at 10 to 100 mg/kg, po qd; type: organism-based; conditions: in vivo
How it was run: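 Tolerability followed in KMS-12-BM xenograft mice given oral doses once daily at 10, 25, 50 or 100 mg/kg over a 16-day efficacy study. Body weight monitored throughout.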

[3] = target: Casein kinase I isoform epsilon (Homo sapiens) (UniProt P49674); experiment: Inhibition of full-length human CSNK1E expressed in bacterial system assessed as remaining enzyme activity at 1 uM by KINOMEscan assay; how it was run: as §1
[4] = Oral bioavailability in Sprague-Dawley rat at 5 mg/kg; type: ADME, organism-based; conditions: in vivo
How it was run: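 Pharmacokinetics in male Sprague–Dawley rats. Clearance also expressed as a percentage of liver blood flow. Oral bioavailability determined.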

Mus musculus [5] = experiment: In vivo inhibition of Pim1/2-mediated BAD protein phosphorylation at Ser-112 in human KMS-12-BM cells xenografted in SCID-beige mouse assessed as pBAD level at 100 mg/kg, po administered as single dose measured after 16 hrs by meso scale discovery assay; type: functional; set-up: scale not given: the % may be the effect or the level left
How it was run: (§2)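 KMS-12-BM xenograft mice given a single oral dose of 25, 50 or 100 mg/kg. Tumor Ser-112 pBAD measured at time points through 16 h postdose. EC50 obtained by fitting all individual total plasma concentration–pBAD response data. Unbound value derived from mouse plasma fraction unbound.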

[6] = Apparent permeability in pig LLC-PK1 cells at 5 uM; type: ADME, cell-based, Sus scrofa
[7] = target: Serine/threonine-protein kinase pim-2 (Homo sapiens, UniProt Q9P1W9); experiment: Inhibition of human full-length Pim2 expressed in Escherichia coli assessed as phosphorylation of biotinylated BAD peptide at Ser 112 preincubated for 30 mins followed by substrate addition measured after 1 hr by HTRF assay
How it was run: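 Cell-free kinase assay using recombinant Pim-1 or Pim-2. Read-out is phosphorylation of a short BAD peptide sequence spanning Ser-112.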

Mus musculus [8] = experiment: In vivo inhibition of Pim1/2-mediated BAD protein phosphorylation at Ser-112 in human KMS-12-BM cells xenografted in SCID-beige mouse assessed as pBAD level at 25 mg/kg, po administered as single dose measured after 16 hrs by meso scale discovery assay; type: functional; set-up: scale not given: the % may be the effect or the level left; how it was run: as §2
Mus musculus [9] = experiment: In vivo inhibition of Pim1/2-mediated BAD protein phosphorylation at Ser-112 in human KMS-12-BM cells xenografted in SCID-beige mouse measured after 6 to 16 hrs by meso scale discovery assay; type: functional, organism-based; how it was run: as §2
[10] = target: Casein kinase I isoform alpha-like (Homo sapiens) (UniProt Q8N752); experiment: Inhibition of full-length human CSNK1A1L expressed in bacterial system assessed as remaining enzyme activity at 1 uM by KINOMEscan assay; how it was run: as §1
[11] = target: Homeodomain-interacting protein kinase 3 (Homo sapiens) (UniProt Q9H422); experiment: Inhibition of human HIPK3 assessed as remaining enzyme activity at 1 uM by KINOMEscan assay; how it was run: as §1
[12] = target: Serine/threonine-protein kinase pim-1 (Homo sapiens, UniProt P11309); experiment: Inhibition of human PIM1 assessed as remaining enzyme activity at 1 uM by KINOMEscan assay
How it was run: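 Profiled at 1 μM compound across a scanMAX KINOMEscan panel of 392 nonmutant kinases. Activity is reported as percent-of-control (POC). Panel-wide S(10) and S(1) selectivity scores are the fraction of kinases with POC below 10% and below 1%.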

Mus musculus [13] = experiment: In vivo inhibition of Pim1/2-mediated BAD protein phosphorylation at Ser-112 in human KMS-12-BM cells xenografted in SCID-beige mouse assessed as pBAD level at 25 mg/kg, po administered as single dose measured after 6 hrs by meso scale discovery assay; type: functional; set-up: scale not given: the % may be the effect or the level left; how it was run: as §2
[14] = Fraction unbound in SCID-beige mouse plasma at 5 uM by LC/MS analysis; type: ADME, cell-free
[15] = target: Serine/threonine-protein kinase haspin (Homo sapiens) (UniProt Q8TF76); experiment: Inhibition of human haspin assessed as remaining enzyme activity at 1 uM by KINOMEscan assay; how it was run: as §1
Chain of Serine/threonine-protein kinase haspin (Homo sapiens) (Q8TF76 whole entry): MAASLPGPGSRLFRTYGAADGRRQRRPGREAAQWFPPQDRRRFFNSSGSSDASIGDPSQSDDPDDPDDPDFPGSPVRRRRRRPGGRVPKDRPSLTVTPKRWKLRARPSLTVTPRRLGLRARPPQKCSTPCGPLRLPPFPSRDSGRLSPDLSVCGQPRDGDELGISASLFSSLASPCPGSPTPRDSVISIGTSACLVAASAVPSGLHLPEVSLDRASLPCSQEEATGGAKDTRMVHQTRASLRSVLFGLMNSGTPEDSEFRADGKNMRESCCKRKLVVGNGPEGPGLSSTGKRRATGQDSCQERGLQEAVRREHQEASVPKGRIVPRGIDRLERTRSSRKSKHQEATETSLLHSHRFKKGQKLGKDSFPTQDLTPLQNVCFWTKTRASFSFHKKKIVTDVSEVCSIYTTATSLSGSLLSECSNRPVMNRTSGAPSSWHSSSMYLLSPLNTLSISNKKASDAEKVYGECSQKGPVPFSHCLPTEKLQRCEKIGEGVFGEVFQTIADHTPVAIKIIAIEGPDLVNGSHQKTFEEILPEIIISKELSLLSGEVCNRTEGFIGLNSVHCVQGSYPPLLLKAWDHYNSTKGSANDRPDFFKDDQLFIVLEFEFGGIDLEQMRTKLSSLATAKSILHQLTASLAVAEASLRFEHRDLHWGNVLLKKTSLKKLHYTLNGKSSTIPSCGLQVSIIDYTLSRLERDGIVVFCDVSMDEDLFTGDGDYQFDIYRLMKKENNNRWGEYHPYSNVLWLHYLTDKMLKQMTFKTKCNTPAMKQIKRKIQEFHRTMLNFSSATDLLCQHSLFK

Chain of Serine/threonine-protein kinase pim-2 (Q9P1W9 whole entry): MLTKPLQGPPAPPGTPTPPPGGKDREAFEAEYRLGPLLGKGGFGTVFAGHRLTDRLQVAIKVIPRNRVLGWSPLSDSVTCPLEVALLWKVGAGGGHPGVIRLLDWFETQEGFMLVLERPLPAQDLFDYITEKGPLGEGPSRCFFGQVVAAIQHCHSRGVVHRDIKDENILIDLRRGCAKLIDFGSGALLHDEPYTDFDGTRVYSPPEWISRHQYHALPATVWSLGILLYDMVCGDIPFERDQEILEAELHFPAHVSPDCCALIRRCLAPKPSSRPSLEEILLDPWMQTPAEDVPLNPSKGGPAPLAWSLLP
Chain of Serine/threonine-protein kinase pim-1 (P11309 whole entry, looked up): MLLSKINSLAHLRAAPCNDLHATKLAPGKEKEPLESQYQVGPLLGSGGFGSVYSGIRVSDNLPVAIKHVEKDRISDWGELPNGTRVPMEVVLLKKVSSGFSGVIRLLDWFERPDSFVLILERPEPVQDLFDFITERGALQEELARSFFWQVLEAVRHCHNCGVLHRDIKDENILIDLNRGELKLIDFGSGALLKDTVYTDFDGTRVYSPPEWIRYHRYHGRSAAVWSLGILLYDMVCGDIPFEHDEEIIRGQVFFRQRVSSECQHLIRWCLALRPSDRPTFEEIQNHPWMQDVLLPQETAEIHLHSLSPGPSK
Chain of Dual specificity tyrosine-phosphorylation-regulated kinase 1B (Homo sapiens) (Q9Y463 whole entry, looked up): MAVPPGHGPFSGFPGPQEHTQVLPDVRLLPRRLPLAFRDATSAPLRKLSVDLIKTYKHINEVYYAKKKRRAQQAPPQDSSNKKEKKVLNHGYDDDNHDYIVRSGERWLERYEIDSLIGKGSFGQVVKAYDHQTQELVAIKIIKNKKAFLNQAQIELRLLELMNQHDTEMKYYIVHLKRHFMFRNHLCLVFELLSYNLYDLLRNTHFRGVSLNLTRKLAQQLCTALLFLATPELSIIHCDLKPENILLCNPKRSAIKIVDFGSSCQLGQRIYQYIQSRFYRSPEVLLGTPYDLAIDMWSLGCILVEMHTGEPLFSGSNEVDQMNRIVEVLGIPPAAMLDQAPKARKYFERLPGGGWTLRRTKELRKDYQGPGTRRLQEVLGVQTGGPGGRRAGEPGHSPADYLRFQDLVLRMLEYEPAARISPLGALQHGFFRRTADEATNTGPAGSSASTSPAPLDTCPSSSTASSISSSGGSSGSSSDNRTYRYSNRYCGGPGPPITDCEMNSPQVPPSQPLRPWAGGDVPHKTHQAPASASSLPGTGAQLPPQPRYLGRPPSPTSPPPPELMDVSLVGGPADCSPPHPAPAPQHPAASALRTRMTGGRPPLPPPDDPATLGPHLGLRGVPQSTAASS
Chain of Casein kinase I isoform epsilon (Homo sapiens) (P49674 whole entry, looked up, canonical isoform): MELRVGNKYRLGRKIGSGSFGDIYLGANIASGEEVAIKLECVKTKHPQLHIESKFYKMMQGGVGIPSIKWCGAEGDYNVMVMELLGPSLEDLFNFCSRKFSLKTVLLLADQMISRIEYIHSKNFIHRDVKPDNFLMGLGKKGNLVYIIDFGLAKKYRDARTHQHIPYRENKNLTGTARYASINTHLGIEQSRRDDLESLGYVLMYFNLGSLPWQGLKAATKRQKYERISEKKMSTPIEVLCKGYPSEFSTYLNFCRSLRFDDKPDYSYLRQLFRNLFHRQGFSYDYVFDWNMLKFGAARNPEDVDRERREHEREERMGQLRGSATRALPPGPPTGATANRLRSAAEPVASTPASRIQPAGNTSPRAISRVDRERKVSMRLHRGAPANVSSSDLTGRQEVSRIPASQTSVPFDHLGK
Chain of Casein kinase I isoform alpha-like (Homo sapiens) (Q8N752 whole entry, canonical isoform): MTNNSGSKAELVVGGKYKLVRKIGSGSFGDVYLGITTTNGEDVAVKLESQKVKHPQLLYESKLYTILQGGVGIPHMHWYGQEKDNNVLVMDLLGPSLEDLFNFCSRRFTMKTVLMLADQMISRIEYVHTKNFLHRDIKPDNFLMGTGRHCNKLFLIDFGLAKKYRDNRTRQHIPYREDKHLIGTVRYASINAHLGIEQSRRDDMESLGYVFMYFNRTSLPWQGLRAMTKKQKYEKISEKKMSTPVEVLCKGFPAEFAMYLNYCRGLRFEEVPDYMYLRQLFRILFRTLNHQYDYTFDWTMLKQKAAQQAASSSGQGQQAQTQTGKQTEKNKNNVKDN
Chain of Homeodomain-interacting protein kinase 3 (Homo sapiens) (Q9H422 whole entry, looked up): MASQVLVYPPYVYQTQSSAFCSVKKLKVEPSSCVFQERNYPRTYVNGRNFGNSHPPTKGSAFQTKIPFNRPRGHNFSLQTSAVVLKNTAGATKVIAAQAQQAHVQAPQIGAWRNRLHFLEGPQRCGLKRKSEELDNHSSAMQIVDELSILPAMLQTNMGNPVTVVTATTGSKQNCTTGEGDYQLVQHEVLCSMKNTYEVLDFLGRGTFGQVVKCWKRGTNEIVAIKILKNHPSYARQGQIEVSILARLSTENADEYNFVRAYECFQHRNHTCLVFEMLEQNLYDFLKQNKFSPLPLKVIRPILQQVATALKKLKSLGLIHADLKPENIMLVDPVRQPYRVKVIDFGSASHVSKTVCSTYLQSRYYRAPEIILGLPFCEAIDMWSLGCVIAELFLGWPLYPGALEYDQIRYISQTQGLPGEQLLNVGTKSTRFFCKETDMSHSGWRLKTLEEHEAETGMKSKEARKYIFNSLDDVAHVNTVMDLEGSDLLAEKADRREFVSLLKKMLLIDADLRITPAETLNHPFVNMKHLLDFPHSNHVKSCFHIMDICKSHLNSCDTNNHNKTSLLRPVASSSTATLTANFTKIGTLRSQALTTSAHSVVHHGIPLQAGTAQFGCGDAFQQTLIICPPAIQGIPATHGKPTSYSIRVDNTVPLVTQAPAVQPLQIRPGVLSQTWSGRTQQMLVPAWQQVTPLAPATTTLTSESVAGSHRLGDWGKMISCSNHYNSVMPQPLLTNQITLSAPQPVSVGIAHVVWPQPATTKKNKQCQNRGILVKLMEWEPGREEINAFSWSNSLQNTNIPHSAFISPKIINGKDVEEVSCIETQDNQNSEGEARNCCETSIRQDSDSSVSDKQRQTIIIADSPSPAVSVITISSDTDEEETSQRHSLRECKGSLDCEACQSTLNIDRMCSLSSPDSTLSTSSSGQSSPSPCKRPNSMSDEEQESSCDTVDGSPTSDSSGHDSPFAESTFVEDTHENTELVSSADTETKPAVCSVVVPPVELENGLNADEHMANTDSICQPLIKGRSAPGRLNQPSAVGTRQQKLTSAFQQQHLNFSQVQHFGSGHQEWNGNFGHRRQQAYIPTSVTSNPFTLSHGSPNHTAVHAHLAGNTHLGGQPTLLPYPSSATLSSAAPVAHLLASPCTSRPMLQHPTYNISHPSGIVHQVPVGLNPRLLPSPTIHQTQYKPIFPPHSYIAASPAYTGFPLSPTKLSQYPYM

Cp(f) (Plasma): 30 nM
Activity [1]: < 10%
Activity [3]: < 10%
bioavailability [4]: 48%
Papp at 5 µM [6]: 29 ×10⁻⁶ cm/s
IC50 [7]: 0.5 nM
EC50 (Mus musculus [9]): 3600 nM
Activity [10]: < 10%
Activity [11]: < 10%
Activity [12]: < 10%
fraction unbound at 5 µM [14]: 0.0084
Activity [15]: < 10%
Compound: Cc1nc2cccc3c2nc1N[C@H](C)/C=C\C[C@H]1CNC(=O)c2cc-3[nH]c21
Activity (Mus musculus [2]): Non-toxic
Activity (Mus musculus [5]): 53%
Activity (Mus musculus [8]): 0%
Activity (Mus musculus [9]): Dose-dependent effect
Activity (Mus musculus [13]): 35%
